Assay results as given in ChEMBL document CHEMBL5247650, “New Dual Inhibitors of Bacterial Topoisomerases with Broad-Spectrum Antibacterial Activity and In Vivo Efficacy against Vancomycin-Intermediate Staphylococcus aureus” (J Med Chem, 2023).
≈ marks a conversion by molar mass, not a printed value. Calls of active or inactive are those of the source. No cut-off for these calls is given here.

Tests used:
Pseudomonas aeruginosa = experiment: Antibacterial activity against Pseudomonas aeruginosa ATCC 27853 assessed as bacterial growth inhibition incubated for 18 hrs by microplate reader based analysis; format: functional
Escherichia coli = experiment: Antibacterial activity against Escherichia coli ATCC 25922 assessed as bacterial growth inhibition incubated for 18 hrs by microplate reader based analysis; format: functional
Enterobacter cloacae = experiment: Antibacterial activity against Enterobacter cloacae subsp. cloacae ATCC 13047 assessed as bacterial growth inhibition incubated for 18 hrs by microplate reader based analysis; format: functional
Acinetobacter baumannii [1] = experiment: Antibacterial activity against Acinetobacter baumannii ATCC 17978 assessed as bacterial growth inhibition incubated for 18 hrs by microplate reader based analysis; format: functional
[2] = Inhibition of Escherichia coli DNA topoisomerase 4 relaxation
[3] = Inhibition of Pseudomonas aeruginosa topoisomerase 4 decatenation incubated for 30 mins in presence of ATP by ethidium bromide staining based analysis
[4] = Inhibition of Acinetobacter baumannii topoisomerase 4 decatenation incubated for 30 mins in presence of ATP by ethidium bromide staining based analysis
Topoisomerase IV = Topoisomerase IV (Staphylococcus aureus, UniProt P0C1S7+P0C1U9); experiment: Inhibition of Staphylococcus aureus topoisomerase 4 decatenation incubated for 30 mins in presence of ATP by ethidium bromide staining based analysis; format: protein-complex assay
[5] = Thermodynamic solubility of compound in 100 mM PBS buffer at pH 7.4 incubated for 48 hrs under shaking condition by LC-MS/MS analysis; format: physicochemical; conditions: read-out: Therm_solubility
Klebsiella pneumoniae = experiment: Antibacterial activity against Klebsiella pneumoniae ATCC 10031 assessed as bacterial growth inhibition incubated for 18 hrs by microplate reader based analysis; format: functional
Acinetobacter baumannii [6] = experiment: Antibacterial activity against clinical isolate Acinetobacter baumannii assessed as bacterial growth inhibition at 4 ug/ml by CLSI based broth microdilution method relative to control; format: functional, organism-based; conditions: dose 4.0 µg/ml
Summary of the method: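 Hungarian clinical isolates and control strains were tested by the same CLSI broth microdilution procedure (MHBII, OD600 read-out after 18 h at 37 °C), run in 384-well plates.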

Acinetobacter baumannii [7] = experiment: Antibacterial activity against non multi-drug resistant Acinetobacter baumannii assessed as bacterial growth inhibition at 8 ug/ml by CLSI based broth microdilution method relative to control; format: functional; parameters: scale not given: the % may be the effect or the level left; conditions: dose 8 µg/ml
Summary of the method: (§1)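 Panel of 100 A. baumannii strains of diverse geographic origin, 50 MDR and 50 non-MDR. Tested at a contract lab by broth microdilution following CLSI guidelines. Read-out is the percentage of strains inhibited at each concentration.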

Acinetobacter baumannii [8] = experiment: Antibacterial activity against multi-drug resistant Acinetobacter baumannii assessed as bacterial growth inhibition by CLSI based broth microdilution method; format: functional
Acinetobacter baumannii [9] = experiment: Antibacterial activity against multi-drug resistant Acinetobacter baumannii assessed as bacterial growth inhibition at 8 ug/ml by CLSI based broth microdilution method relative to control; format: functional; parameters: scale not given: the % may be the effect or the level left; conditions: dose 8 µg/ml; summary of the method: as §1
Enterococcus faecium = experiment: Antibacterial activity against Enterococcus faecium ATCC 700221 assessed as bacterial growth inhibition incubated for 18 hrs by microplate reader based analysis; format: functional
Enterococcus faecalis = experiment: Antibacterial activity against Enterococcus faecalis ATCC 29212 assessed as bacterial growth inhibition incubated for 18 hrs by microplate reader based analysis; format: functional
[10] = biological target: T1, Voltage-gated inwardly rectifying potassium channel KCNH2 (Homo sapiens, UniProt Q12809); experiment: Inhibition of hERG channel expressed in HEK293 cells at -40 mV holding potential by whole-cell voltage clamp method; format: toxicity, cell-based
[11] = biological target: T1, Voltage-gated inwardly rectifying potassium channel KCNH2; experiment: Inhibition of hERG potassium ion channel expressed in CHO cells at 50 microM by patch-clamp method; format: toxicity, cell-based
[12] = Genotoxicity in CHO-K1 cells upto 100 uM incubated for 24 hrs in absence of rat liver S9 fraction by micronucleus test; format: toxicity, cell-based, Cricetulus griseus; conditions: chinese hamster, cho-k1, 24 h
HepG2 [13] = experiment: Cytotoxicity against human HepG2 cells assessed as reduction in cell growth upto 100 uM incubated for 72 hrs in absence of fetal bovine serum by MTS assay; format: toxicity, cell-based; conditions: hepg2, 72 h
[14] = biological target: Sodium channel protein type 5 subunit alpha (Homo sapiens, UniProt Q14524); experiment: Inhibition of Nav1.5 ion channel (unknown origin) expressed in CHO cells at 10 microM by patch-clamp method; format: cell-based
MCF7 [15] = experiment: Cytotoxicity against human MCF7 cells assessed as reduction in cell growth upto 100 uM incubated for 72 hrs in absence of fetal bovine serum by MTS assay; format: toxicity, cell-based; conditions: mcf7, 72 h
HepG2 [16] = experiment: Mitotoxicity in human HepG2 cells upto 1000 uM incubated for 24 hrs by glu/gal assay; format: toxicity, cell-based; conditions: hepg2, 24 h
[17] = Metabolic stability in human liver microsomes assessed as intrinsic clearance […] at 1 uM measured upto 60 mins by LC-MS/MS analysis; format: ADME, Microsome; conditions: 1 h
Summary of the method: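 Pooled human liver microsomes at 0.5 mg/mL in 100 mM KPO4 pH 7.4, compound at 1 μM final. Started with 1 mM NADPH; sampled at 0, 5, 10, 20, 40 and 60 min. Quenched with cold acetonitrile plus internal standard; parent remaining measured by LC–MS/MS. Intrinsic clearance calculated by the Obach approach with literature scaling factors.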

[18] = Hemolytic activity in human RBC assessed as hemolysis at 100 uM incubated for 45 mins under shaking condition by spectrophotometer analysis; format: toxicity, cell-based; conditions: erythrocyte
HepG2 [19] = experiment: Cytotoxicity against human HepG2 cells assessed as reduction in cell growth upto 100 uM incubated for 72 hrs by MTS assay; format: toxicity, cell-based; conditions: hepg2, 72 h
MCF7 [20] = experiment: Cytotoxicity against human MCF7 cells assessed as reduction in cell growth upto 100 uM incubated for 72 hrs by MTS assay; format: toxicity, cell-based; conditions: mcf7, 72 h
[21] = Genotoxicity in CHO-K1 cells up to 50 uM incubated for 24 hrs in presence of rat liver S9 fraction by micronucleus test; format: toxicity, subcellular, Cricetulus griseus; conditions: chinese hamster, s9, 24 h
DNA gyrase = DNA gyrase (Escherichia coli, UniProt P0AES4+P0AES6); experiment: Inhibition of Escherichia coli DNA gyrase supercoiling; format: protein-complex assay
Summary of the method: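 E. coli gyrase supercoiling measured in a high-throughput plate assay from a commercial kit. Seven inhibitor concentrations; IC50 fitted from the curve, mean of three independent experiments.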

Acinetobacter baumannii [22] = experiment: Antibacterial activity against clinical isolate Acinetobacter baumannii assessed as bacterial growth inhibition at 32 ug/ml by CLSI based broth microdilution method relative to control; format: functional
[23] = Plasma protein binding in CD-1 mouse assessed as unbound fraction at 5 uM incubated for 4 hrs by equilibrium dialysis method; format: ADME, cell-free
Summary of the method: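 Equilibrium dialysis in pooled male CD-1 mouse plasma. Compound at 5 μM (0.5% DMSO), two replicates, 4 h at 37 °C, sampled at 0 min and 4 h. Buffer and plasma aliquots were matrix-matched, quenched with acetonitrile/methanol (2:1) containing internal standard, and analysed by LC–MS/MS. Caffeine, verapamil and nicardipine served as binding controls.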

Staphylococcus aureus [24] = experiment: Antibacterial activity against Vancomycin-intermediate Staphylococcus aureus ATCC 700699 assessed as bacterial growth inhibition incubated for 18 hrs by microplate reader based analysis; format: functional
Staphylococcus aureus [25] = experiment: Antibacterial activity against Methicillin-resistant Staphylococcus aureus ATCC 43300 assessed as bacterial growth inhibition incubated for 18 hrs by microplate reader based analysis; format: functional
Summary of the method: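 Cation-adjusted Mueller Hinton broth II; strains grown overnight on agar then broth at 37 °C. Two-fold 12-step serial dilutions from DMSO stocks (final DMSO at most 0.64%), 5 × 10^4 cells per well, three parallel replicates, 37 °C with 150 rpm shaking for 18 h.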

Staphylococcus aureus [26] = experiment: Antibacterial activity against Staphylococcus aureus ATCC 29213 assessed as bacterial growth inhibition incubated for 18 hrs by microplate reader based analysis; format: functional

T1 sequence (Q12809 whole entry): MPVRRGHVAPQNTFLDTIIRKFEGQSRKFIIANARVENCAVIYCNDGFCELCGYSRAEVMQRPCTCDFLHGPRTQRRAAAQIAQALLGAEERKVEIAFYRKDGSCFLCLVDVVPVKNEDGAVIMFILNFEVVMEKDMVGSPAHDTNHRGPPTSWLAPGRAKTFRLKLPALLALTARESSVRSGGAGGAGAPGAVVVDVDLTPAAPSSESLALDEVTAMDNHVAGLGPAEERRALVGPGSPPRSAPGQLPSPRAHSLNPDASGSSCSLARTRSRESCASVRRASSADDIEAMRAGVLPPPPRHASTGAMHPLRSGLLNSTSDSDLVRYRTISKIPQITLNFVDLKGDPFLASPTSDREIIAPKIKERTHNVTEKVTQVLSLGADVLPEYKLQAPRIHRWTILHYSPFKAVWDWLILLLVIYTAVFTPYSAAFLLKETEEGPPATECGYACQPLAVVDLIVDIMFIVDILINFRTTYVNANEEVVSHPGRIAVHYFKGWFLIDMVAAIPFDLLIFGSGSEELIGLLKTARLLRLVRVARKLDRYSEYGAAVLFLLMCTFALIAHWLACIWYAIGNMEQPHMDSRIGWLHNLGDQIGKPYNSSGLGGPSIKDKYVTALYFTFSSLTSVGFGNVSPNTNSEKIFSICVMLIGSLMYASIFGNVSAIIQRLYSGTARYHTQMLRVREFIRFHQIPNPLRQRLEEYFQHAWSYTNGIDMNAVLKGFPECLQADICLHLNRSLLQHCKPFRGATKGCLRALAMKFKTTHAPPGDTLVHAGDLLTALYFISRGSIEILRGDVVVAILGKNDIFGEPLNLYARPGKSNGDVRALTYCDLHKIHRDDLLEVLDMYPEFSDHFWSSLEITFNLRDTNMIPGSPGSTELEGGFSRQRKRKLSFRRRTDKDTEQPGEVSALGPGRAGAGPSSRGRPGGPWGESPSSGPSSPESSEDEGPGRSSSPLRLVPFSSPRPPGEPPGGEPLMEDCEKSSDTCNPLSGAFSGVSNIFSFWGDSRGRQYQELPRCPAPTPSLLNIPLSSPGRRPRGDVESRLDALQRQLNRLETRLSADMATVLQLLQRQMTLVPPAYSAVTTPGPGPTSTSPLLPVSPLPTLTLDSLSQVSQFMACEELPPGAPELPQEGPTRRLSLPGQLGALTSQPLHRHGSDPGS
Sequence of Topoisomerase IV (P0C1U9 whole entry): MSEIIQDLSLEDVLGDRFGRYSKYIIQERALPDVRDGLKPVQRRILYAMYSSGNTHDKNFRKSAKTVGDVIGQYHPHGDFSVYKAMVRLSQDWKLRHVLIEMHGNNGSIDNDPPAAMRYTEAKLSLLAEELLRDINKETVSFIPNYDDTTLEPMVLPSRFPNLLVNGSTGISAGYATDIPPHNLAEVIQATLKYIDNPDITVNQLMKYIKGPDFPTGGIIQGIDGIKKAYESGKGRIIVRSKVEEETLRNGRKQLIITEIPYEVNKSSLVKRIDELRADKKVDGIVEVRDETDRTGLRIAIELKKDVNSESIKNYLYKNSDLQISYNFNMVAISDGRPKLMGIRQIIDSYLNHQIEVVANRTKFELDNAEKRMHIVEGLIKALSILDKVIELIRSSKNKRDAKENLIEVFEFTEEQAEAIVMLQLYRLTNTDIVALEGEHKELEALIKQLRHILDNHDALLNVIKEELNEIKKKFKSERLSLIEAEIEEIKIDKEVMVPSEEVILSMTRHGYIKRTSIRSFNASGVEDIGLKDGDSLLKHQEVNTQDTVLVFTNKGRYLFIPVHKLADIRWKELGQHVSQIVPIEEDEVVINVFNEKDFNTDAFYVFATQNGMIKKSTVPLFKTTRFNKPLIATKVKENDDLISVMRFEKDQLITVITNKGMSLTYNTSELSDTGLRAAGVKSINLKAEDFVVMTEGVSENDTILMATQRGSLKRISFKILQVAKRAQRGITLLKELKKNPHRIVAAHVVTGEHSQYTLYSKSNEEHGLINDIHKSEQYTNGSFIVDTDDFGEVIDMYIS
Sequence of Topoisomerase IV (P0C1S7 whole entry): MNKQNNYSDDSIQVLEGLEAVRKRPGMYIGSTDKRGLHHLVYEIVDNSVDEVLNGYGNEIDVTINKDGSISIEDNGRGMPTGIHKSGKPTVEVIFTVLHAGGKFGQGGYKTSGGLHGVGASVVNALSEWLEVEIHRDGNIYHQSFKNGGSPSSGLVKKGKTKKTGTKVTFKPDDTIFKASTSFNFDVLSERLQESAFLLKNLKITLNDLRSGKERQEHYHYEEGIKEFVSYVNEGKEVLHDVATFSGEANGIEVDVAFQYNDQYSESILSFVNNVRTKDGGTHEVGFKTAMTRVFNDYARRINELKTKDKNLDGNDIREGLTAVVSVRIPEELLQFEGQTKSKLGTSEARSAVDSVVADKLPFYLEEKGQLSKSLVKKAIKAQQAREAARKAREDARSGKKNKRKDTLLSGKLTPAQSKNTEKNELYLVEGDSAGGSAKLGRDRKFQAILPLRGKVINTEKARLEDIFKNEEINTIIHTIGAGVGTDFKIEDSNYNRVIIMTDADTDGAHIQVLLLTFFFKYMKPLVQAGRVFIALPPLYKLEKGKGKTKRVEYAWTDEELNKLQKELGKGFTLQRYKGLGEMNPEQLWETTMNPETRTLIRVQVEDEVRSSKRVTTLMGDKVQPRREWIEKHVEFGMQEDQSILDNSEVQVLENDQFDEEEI
Sequence of Sodium channel protein type 5 subunit alpha (Q14524 whole entry): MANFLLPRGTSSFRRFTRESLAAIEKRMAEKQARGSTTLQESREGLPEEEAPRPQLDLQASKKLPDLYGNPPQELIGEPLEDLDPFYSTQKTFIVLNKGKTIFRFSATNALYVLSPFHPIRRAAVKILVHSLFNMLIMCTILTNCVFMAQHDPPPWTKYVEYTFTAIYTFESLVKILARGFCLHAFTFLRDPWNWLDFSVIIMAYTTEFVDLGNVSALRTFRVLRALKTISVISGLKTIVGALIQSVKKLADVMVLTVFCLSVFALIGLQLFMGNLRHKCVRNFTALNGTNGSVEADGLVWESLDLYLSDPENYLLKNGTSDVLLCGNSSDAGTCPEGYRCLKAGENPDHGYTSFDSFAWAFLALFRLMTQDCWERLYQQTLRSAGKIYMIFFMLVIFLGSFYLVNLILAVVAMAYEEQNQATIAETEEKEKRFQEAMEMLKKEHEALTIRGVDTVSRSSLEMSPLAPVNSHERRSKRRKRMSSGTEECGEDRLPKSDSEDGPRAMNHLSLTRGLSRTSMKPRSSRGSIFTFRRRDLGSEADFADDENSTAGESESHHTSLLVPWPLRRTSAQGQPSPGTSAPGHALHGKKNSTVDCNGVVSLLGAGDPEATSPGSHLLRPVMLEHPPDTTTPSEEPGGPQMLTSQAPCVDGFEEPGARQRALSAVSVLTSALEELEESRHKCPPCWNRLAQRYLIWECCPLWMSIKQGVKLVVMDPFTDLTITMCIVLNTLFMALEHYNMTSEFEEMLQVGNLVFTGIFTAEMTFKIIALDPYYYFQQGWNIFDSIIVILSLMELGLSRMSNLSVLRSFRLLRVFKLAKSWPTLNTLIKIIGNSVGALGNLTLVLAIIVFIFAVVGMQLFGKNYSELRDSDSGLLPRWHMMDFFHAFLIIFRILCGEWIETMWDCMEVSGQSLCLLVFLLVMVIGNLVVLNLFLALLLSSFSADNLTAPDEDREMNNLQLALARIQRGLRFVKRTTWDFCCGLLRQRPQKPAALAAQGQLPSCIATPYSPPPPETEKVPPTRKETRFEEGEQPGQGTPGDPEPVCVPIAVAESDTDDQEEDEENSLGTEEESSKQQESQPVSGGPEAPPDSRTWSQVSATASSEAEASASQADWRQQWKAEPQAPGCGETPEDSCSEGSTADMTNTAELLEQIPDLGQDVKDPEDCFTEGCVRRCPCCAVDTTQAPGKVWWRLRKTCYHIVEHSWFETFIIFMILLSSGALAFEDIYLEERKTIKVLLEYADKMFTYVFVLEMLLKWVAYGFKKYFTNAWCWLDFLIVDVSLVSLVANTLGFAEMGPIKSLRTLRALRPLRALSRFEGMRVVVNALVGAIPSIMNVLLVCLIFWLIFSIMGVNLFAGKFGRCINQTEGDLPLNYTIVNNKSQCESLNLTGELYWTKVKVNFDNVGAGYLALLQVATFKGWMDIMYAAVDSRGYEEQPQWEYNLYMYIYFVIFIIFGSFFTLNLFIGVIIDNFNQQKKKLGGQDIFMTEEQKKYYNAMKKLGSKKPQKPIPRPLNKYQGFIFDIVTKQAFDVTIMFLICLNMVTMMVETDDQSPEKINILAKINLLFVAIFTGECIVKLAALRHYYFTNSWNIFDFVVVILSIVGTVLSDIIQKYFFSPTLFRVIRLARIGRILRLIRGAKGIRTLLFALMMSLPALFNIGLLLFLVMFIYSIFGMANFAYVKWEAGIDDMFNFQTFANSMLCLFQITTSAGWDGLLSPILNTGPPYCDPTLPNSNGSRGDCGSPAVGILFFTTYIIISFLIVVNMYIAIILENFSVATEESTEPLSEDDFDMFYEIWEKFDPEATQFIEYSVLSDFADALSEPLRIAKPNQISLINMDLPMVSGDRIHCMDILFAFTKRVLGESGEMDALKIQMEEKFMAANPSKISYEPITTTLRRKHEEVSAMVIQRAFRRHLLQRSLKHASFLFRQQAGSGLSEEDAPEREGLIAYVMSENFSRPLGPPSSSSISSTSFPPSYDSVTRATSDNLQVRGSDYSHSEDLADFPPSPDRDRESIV

In the case of `Cc1[nH]c(C(=O)Nc2nc3c(N4CCC(O)CC4)cc(C(=O)O)cc3s2)c(Cl)c1Cl`, the Activity (Pseudomonas aeruginosa) is reported as “inactive”, the Activity (Escherichia coli) is reported as “inactive” and the Activity (Enterobacter cloacae) is reported as “inactive”. For the same compound, the Activity (Acinetobacter baumannii [1]) was “inactive”.
With `Cc1[nH]c(C(=O)Nc2nc3c(N4CCCC4)cc(C(=O)O)cc3s2)c(Cl)c1Cl` the IC50 [2] was < 0.1 µM.
`CO[C@@H]1[C@@H](OC(N)=O)[C@@H](O)[C@H](Oc2ccc3c(O)c(NC(=O)c4ccc(O)c(CC=C(C)C)c4)c(=O)oc3c2C)OC1(C)C` [NOVOBIOCIN] showed an IC50 [3] of 8.37 µM, an IC50 [4] of 9.46 µM and an IC50 (Topoisomerase IV) of 13.3 µM.
`Cc1[nH]c(C(=O)Nc2nc3c(N4[C@@H]5CC[C@H]4COC5)cc(C(=O)O)cc3s2)c(Cl)c1Cl` showed a solubility thermodynamic at 48 h [5] of 0.26 µM (≈ 0.125 µg/mL) and an IC50 [2] of 0.14 µM.
In the case of `Cc1[nH]c(C(=O)Nc2nc3c(N4CC[C@H](N(C)C)C4)cc(C(=O)O)cc3s2)c(Cl)c1Cl`, the Activity (Klebsiella pneumoniae) is reported as “inactive”, the Activity (Pseudomonas aeruginosa) is reported as “inactive” and the Activity (Escherichia coli) is reported as “inactive”. The Activity (Enterobacter cloacae) was “inactive”, the Activity (Acinetobacter baumannii [1]) was “inactive” and the IC50 [2] was 0.12 µM.
`Cc1[nH]c(C(=O)Nc2nc3c(N4CCOC4=O)cc(C(=O)O)cc3s2)c(Cl)c1Cl` showed an IC50 [2] of 0.12 µM.
In the case of COLISTIN, the inhibition (Acinetobacter baumannii [6]) is reported as “Active”.
In the case of `Cc1[nH]c(C(=O)Nc2nc3c(N4C[C@H]5CC[C@@H](C4)O5)cc(C(=O)O)cc3s2)c(Cl)c1Cl`, the MIC (Enterobacter cloacae) is reported as 16 µg/mL (≈ 33.2 µM).
In the case of `Cc1[nH]c(C(=O)Nc2nc3c(N4CCNCC4)cc(C(=O)O)cc3s2)c(Cl)c1Cl`, the Activity (Klebsiella pneumoniae) is reported as “inactive”, the Activity (Pseudomonas aeruginosa) is reported as “inactive” and the Activity (Escherichia coli) is reported as “inactive”. For the same compound, the Activity (Enterobacter cloacae) was “inactive” and the Activity (Acinetobacter baumannii [1]) was “inactive”.
For `CN(C)c1cc(NC(=O)CNC(C)(C)C)c(O)c2c1C[C@H]1C[C@H]3[C@H](N(C)C)C(O)=C(C(N)=O)C(=O)[C@@]3(O)C(O)=C1C2=O` [TIGECYCLINE], the Activity (Acinetobacter baumannii [7]) was 100%, the MIC (Acinetobacter baumannii [8]) was > 16 µg/mL and the Activity (Acinetobacter baumannii [9]) was 100%.
For `Cc1[nH]c(C(=O)Nc2nc3c(CN4CCOCC4)cc(C(=O)O)cc3s2)c(Cl)c1Cl`, the Activity (Klebsiella pneumoniae) was “inactive”, the Activity (Pseudomonas aeruginosa) was “inactive” and the Activity (Escherichia coli) was “inactive”. For the same compound, the Activity (Enterobacter cloacae) was “inactive”, the Activity (Acinetobacter baumannii [1]) was “inactive” and the IC50 [2] was 0.12 µM.
For `Cc1[nH]c(C(=O)Nc2nc3c(N4CC[C@H](N)C4)cc(C(=O)O)cc3s2)c(Cl)c1Cl`, the Activity (Pseudomonas aeruginosa) was “inactive”, the Activity (Escherichia coli) was “inactive” and the Activity (Enterobacter cloacae) was “inactive”. For the same compound, the Activity (Acinetobacter baumannii [1]) was “inactive” and the IC50 [2] was < 0.1 µM.
With `COCCCNc1cc(C(=O)O)cc2sc(NC(=O)c3[nH]c(C)c(Cl)c3Cl)nc12.N` the MIC (Enterococcus faecium) was < 0.0312 µg/mL and the MIC (Enterococcus faecalis) was < 0.0312 µg/mL.
With `Cc1[nH]c(C(=O)Nc2nc3c(N4CCC(=S)CC4)cc(C(=O)O)cc3s2)c(Cl)c1Cl` the IC50 [2] was < 0.1 µM.
With `Cc1[nH]c(C(=O)Nc2nc3c(N4CCOCC4)cc(C(=O)O)cc3s2)c(Cl)c1Cl` the “inhibition (INH)” value [10] was “Not Active”, the “inhibition (INH)” value [11] was “Not Active” and the Activity [12] was “Non-Toxic”. The Activity (HepG2 [13]) was “Non-Toxic”, the “inhibition (INH)” value [14] was “Not Active” and the Activity (MCF7 [15]) was “Non-Toxic”. The Activity (HepG2 [16]) was “Non-Toxic”, the CLint [17] was 13 µL/min and the Activity [18] was “Non-Toxic”. For the same compound, the Activity (HepG2 [19]) was “Non-Toxic”, the Activity (MCF7 [20]) was “Non-Toxic” and the Activity [21] was “Non-Toxic”.
Work on `Cc1[nH]c(C(=O)Nc2nc3c(N4CCOC[C@@H]4C)cc(C(=O)O)cc3s2)c(Cl)c1Cl` yielded an IC50 (DNA gyrase) of 0.017 µM.
`C[C@H]1c2cccc(O)c2C(=O)C2=C(O)[C@]3(O)C(=O)C(C(N)=O)=C(O)[C@@H](N(C)C)[C@@H]3[C@@H](O)[C@@H]21` [DOXYCYCLINE] gave an inhibition at 32 µg/mL (Acinetobacter baumannii [22]) of 100%.
With `Cc1[nH]c(C(=O)Nc2nc3c(N4CCOC[C@H]4C)cc(C(=O)O)cc3s2)c(Cl)c1Cl` the fraction unbound at 4 h, 5 µM [23] was 0.011.
For `Cc1[nH]c(C(=O)Nc2nc3c(N4CCOCC4)cc(C(=O)O)cc3s2)cc1Cl`, the Activity (Enterococcus faecium) was “Active”, the Activity (Staphylococcus aureus [24]) was “Active” and the Activity (Staphylococcus aureus [25]) was “Active”. For the same compound, the Activity (Enterococcus faecalis) was “Active” and the Activity (Staphylococcus aureus [26]) was “Active”.
